Results published in ChEMBL document CHEMBL1146199, “Daptomycin susceptibility of unusual gram-positive bacteria: comparison of results obtained by the Etest and the broth microdilution method” (2007).
Values after ≈ are worked out from the molar mass of the structure shown.

What was measured:
Type in all cases: functional
Rhodococcus sp. [1] = assay: Antimicrobial activity against Rhodococcus spp. by broth microdilution method; conditions: Rhodococcus sp. (in: high G+C Gram-positive bacteria)
In short: (§1)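 MIC by CLSI broth microdilution in Mueller-Hinton broth. Daptomycin testing used broth supplemented with calcium at physiological level (50 μg/ml). Vancomycin and linezolid were tested from standard powders. Control strains were S. aureus ATCC 29213 and Enterococcus faecalis 29212.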

Leuconostoc [2] = assay: Antimicrobial activity against Leuconostoc spp. by broth microdilution method; in short: as §1
Nocardia asteroides [3] = assay: Antimicrobial activity against Nocardia asteroides by broth microdilution method; in short: as §1
Nocardia sp. [4] = assay: Antimicrobial activity against Nocardia spp. by broth microdilution method; in short: as §1
Nocardia brasiliensis [5] = assay: Antimicrobial activity against Nocardis brasiliensis by broth microdilution method; in short: as §1
Pediococcus [6] = assay: Antimicrobial activity against Pediococcus spp. by broth microdilution method; in short: as §1
Listeria monocytogenes [7] = assay: Antimicrobial activity against Listeria monocytogenes by broth microdilution method; in short: as §1
Pediococcus [8] = assay: Antimicrobial activity against Pediococcus spp. by Etest
In short: (§2)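 Daptomycin MIC read from an Etest strip carrying a daptomycin-plus-calcium gradient, run per manufacturer's instructions. Each isolate was compared with its broth microdilution MIC (Mueller-Hinton broth, 50 μg/ml calcium). Agreement was defined as within 1 twofold dilution. Mean log2 difference was tested by one-sample t test.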

Leuconostoc [9] = assay: Antimicrobial activity against Leuconostac spp. by Etest; in short: as §2
Rhodococcus sp. [10] = assay: Antimicrobial activity against Rhodococcus spp. by Etest; conditions: Rhodococcus sp. (in: high G+C Gram-positive bacteria); in short: as §2
Nocardia sp. [11] = assay: Antimicrobial activity against Nocardia spp. by Etest; in short: as §2
Listeria monocytogenes [12] = assay: Antimicrobial activity against Listeria monocytogenes by Etest; in short: as §2
Nocardia asteroides [13] = assay: Antimicrobial activity against Nocardia asteroids by Etest; in short: as §2
Nocardia brasiliensis [14] = assay: Antimicrobial activity against Nocardis brasiliensis by Etest; in short: as §2

MIC50 (Rhodococcus sp. [1]) [µg/mL] | MIC90 (Rhodococcus sp. [1]) [µg/mL] | MIC50 (Leuconostoc [2]) [µg/mL] | MIC90 (Leuconostoc [2]) [µg/mL] | MIC50 (Nocardia asteroides [3]) [µg/mL] | MIC90 (Nocardia asteroides [3]) [µg/mL] | MIC50 (Nocardia sp. [4]) [µg/mL] | MIC90 (Nocardia sp. [4]) [µg/mL] | MIC50 (Nocardia brasiliensis [5]) [µg/mL] | MIC90 (Nocardia brasiliensis [5]) [µg/mL] | MIC50 (Pediococcus [6]) [µg/mL] | MIC90 (Pediococcus [6]) [µg/mL] | MIC50 (Listeria monocytogenes [7]) [µg/mL] | MIC90 (Listeria monocytogenes [7]) [µg/mL] | SMILES | also measured
1 (≈ 2.96 µM) | 2 (≈ 5.93 µM) | 4 (≈ 11.9 µM) | 4 (≈ 11.9 µM) | 4 (≈ 11.9 µM) | 4 (≈ 11.9 µM) | 4 (≈ 11.9 µM) | 4 (≈ 11.9 µM) | 8 (≈ 23.7 µM) | 8 (≈ 23.7 µM) | 2 (≈ 5.93 µM) | 4 (≈ 11.9 µM) | 2 (≈ 5.93 µM) | 2 (≈ 5.93 µM) | CC(=O)NC[C@H]1CN(c2ccc(N3CCOCC3)c(F)c2)C(=O)O1 [LINEZOLID] | 
> 64 | > 64 | 0.12 (≈ 0.074 µM) | 0.25 (≈ 0.154 µM) | > 64 | > 64 | > 64 | > 64 | > 64 | > 64 | 0.25 (≈ 0.154 µM) | 0.5 (≈ 0.309 µM) | 4 (≈ 2.47 µM) | 4 (≈ 2.47 µM) | CCCCCCCCCC(=O)N[C@@H](Cc1c[nH]c2ccccc12)C(=O)N[C@H](CC(N)=O)C(=O)N[C@@H](CC(=O)O)C(=O)N[C@@H]1C(=O)NCC(=O)N[C@@H](CCCN)C(=O)N[C@@H](CC(=O)O)C(=O)N[C@H](C)C(=O)N[C@@H](CC(=O)O)C(=O)NCC(=O)N[C@H](CO)C(=O)N[C@@H]([C@H](C)CC(=O)O)C(=O)N[C@@H](CC(=O)c2ccccc2N)C(=O)O[C@@H]1C | MIC50 (Pediococcus [8]): 0.25 µg/mL (≈ 0.154 µM); MIC90 (Pediococcus [8]): 0.5 µg/mL (≈ 0.309 µM); MIC50 (Leuconostoc [9]): 0.25 µg/mL (≈ 0.154 µM); MIC90 (Leuconostoc [9]): 0.5 µg/mL (≈ 0.309 µM); MIC50 (Rhodococcus sp. [10]): 96 µg/mL (≈ 59.2 µM); MIC90 (Rhodococcus sp. [10]): > 256 µg/mL; MIC50 (Nocardia sp. [11]): > 256 µg/mL; MIC90 (Nocardia sp. [11]): > 256 µg/mL; MIC50 (Listeria monocytogenes [12]): 3 µg/mL (≈ 1.85 µM); MIC90 (Listeria monocytogenes [12]): 4 µg/mL (≈ 2.47 µM); MIC50 (Nocardia asteroides [13]): > 256 µg/mL; MIC90 (Nocardia asteroides [13]): > 256 µg/mL; MIC50 (Nocardia brasiliensis [14]): > 256 µg/mL; MIC90 (Nocardia brasiliensis [14]): > 256 µg/mL

SMILES | MIC50 (Rhodococcus sp. [1]) [µg/mL] | MIC90 (Rhodococcus sp. [1]) [µg/mL] | MIC50 (Leuconostoc [2]) [µg/mL] | MIC90 (Leuconostoc [2]) [µg/mL] | MIC50 (Nocardia asteroides [3]) [µg/mL] | MIC90 (Nocardia asteroides [3]) [µg/mL] | MIC50 (Nocardia sp. [4]) [µg/mL] | MIC90 (Nocardia sp. [4]) [µg/mL] | MIC50 (Nocardia brasiliensis [5]) [µg/mL] | MIC90 (Nocardia brasiliensis [5]) [µg/mL] | MIC50 (Pediococcus [6]) [µg/mL] | MIC90 (Pediococcus [6]) [µg/mL] | MIC50 (Listeria monocytogenes [7]) [µg/mL] | MIC90 (Listeria monocytogenes [7]) [µg/mL] | also measured
CN[C@H](CC(C)C)C(=O)N[C@H]1C(=O)N[C@@H](CC(N)=O)C(=O)N[C@H]2C(=O)N[C@H]3C(=O)N[C@H](C(=O)N[C@H](C(=O)O)c4cc(O)cc(O)c4-c4cc3ccc4O)[C@H](O)c3ccc(c(Cl)c3)Oc3cc2cc(c3O[C@@H]2O[C@H](CO)[C@@H](O)[C@H](O)[C@H]2O[C@H]2C[C@](C)(N)[C@H](O)[C@H](C)O2)Oc2ccc(cc2Cl)[C@H]1O [VANCOMYCIN] | 1 (≈ 0.69 µM) | > 64 | > 64 | > 64 | > 64 | > 64 | > 64 | > 64 | > 64 | > 64 | > 64 | > 64 | 1 (≈ 0.69 µM) | 1 (≈ 0.69 µM) | 
